Data on 37 sequences can be found in the array DNA melting data of Ke et al. (doi:10.1101/2024.01.08.574731).

Data set [1] in a line: melting temperature; fluorescence melt of hairpins on a sequencing array, two-state fit, raised by 9.35 °C to match UV melts. The settings on record: sodium 0.088 M. Put shortly:
(§1)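 Bootstrapped two-state fits yielded melting temperature and folding enthalpy for library hairpins. Cy3 fluorescence, with annealed Cy3 and quencher oligos, was imaged on a sequenced MiSeq flow cell in 50 mM Na-HEPES pH 8.0, 25 mM NaCl in 2.5 °C steps up to 60 °C, and normalised to pre-quench Cy3 and to control constructs. Four replicates were combined by inverse variance, and fitted temperatures were raised by 9.35 °C to match UV melts.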

A short description of data set [2]: folding enthalpy; higher = less favourable; fluorescence melt of hairpins on a sequencing array, two-state fit. The settings on record: sodium 0.088 M. Put shortly:
as §1

Consider CGGACACGGAAACGTCCG (((..(((....)))))), for which, in data set [1], the Tm is 47.6 °C. Also, in data set [2], the folding enthalpy is -26 kcal/mol.
For GATCTGATGACAGATC ((((((....)))))) the same measures were 48.8 °C and -34.8 kcal/mol.
The corresponding values for GAATTAGGAAACCAATTC (((((.(....).))))) are 27.7 °C and -10.8 kcal/mol.
The corresponding values for GATCGTACTGACGATC ((((((....)))))) are 55.2 °C and -36.2 kcal/mol.
In the case of GGTTACGAAAGTATACC ((((((....))).))), in data set [1], the Tm stood at 43.1 °C. In addition, in data set [2], the folding enthalpy is -23.8 kcal/mol.
For GATATTGGAAACAATGTC ((.((((....)))).)) the same measures were 36.3 °C and -30.9 kcal/mol.
For GTGGAACGAAAGTTCAC (((.(((....)))))), the Tm in data set [1] amounted to 44.9 °C. The folding enthalpy in data set [2] is -11.2 kcal/mol.
For GTACCCCGAAAGGGTTAC (((.(((....))).))) the same measures were 41.8 °C and -19.6 kcal/mol.
The corresponding values for GATATCCCGAAAGGGATC (((..(((....)))))) are 32.5 °C and -8.05 kcal/mol.
The corresponding values for GTTCACGGAAACGCGAAC ((((.((....)).)))) are 48.3 °C and -47.1 kcal/mol.
In the case of GACGAGCGAAAGCTGGTC (((.(((....))).))), in data set [1], the Tm came out at 54.8 °C. The folding enthalpy in data set [2] was -31.2 kcal/mol.
For GTTGGCGGAAACGCCAGC (.(((((....))))).) the same measures were 58.2 °C and -15.4 kcal/mol.
For GACTGCGAAAGCATAGTC ((((((....)))..))) the same measures were 46.9 °C and -19.4 kcal/mol.
For GTTTAGGGAAACTTAAGC (.(((.(....).))).) the same measures were 33.6 °C and -15.4 kcal/mol.
Turning to GATCGGTACCCCGATC ((((((....)))))), the Tm in data set [1] is 54.4 °C. In addition, in data set [2], the folding enthalpy is -42.5 kcal/mol.
The corresponding values for GCGTTCAACGC ((((...)))) are 56.8 °C and -23.1 kcal/mol.
For GCTGAAGGAAACTTTGGC ((..(((....)))..)) the same measures were 33 °C and -20 kcal/mol.
For GGTCGTGGAAACATGACC ((((.((....)).)))) the same measures were 56.5 °C and -34 kcal/mol.
In the case of GGTAGCGGAAACGCTGCC ((.((((....)))).)), in data set [1], the Tm turned out to be 62.5 °C. In data set [2], the folding enthalpy is -37.9 kcal/mol.
As for GTGACTGGAAACAGTTAC ((.((((....)))).)), in data set [1], the Tm came to 45.5 °C. The folding enthalpy in data set [2] was -29.2 kcal/mol.
Consider GACGGCGAAAGCCACGTC ((((((....)))..))), for which the Tm in data set [1] came to 49.8 °C. Further, the folding enthalpy in data set [2] was -15.3 kcal/mol.
For CTGCTGAAAAGCAG (((((....))))) the same measures were 58.9 °C and -22.2 kcal/mol.
The corresponding values for GGGGTCGAAAGACTCCCC ((((((....)))..))) are 54.3 °C and -22.2 kcal/mol.
For GTTGGCACGAAAGTGAAC (((..(((....)))))) the same measures were 38.8 °C and -20.6 kcal/mol.
As to GCAGACGGAAACGTTTGC (((.(((....))).))), the Tm in data set [1] worked out at 53.8 °C. The folding enthalpy in data set [2] was -46.1 kcal/mol.
As for GATCCGAAACGGATC ((((((...)))))), the Tm in data set [1] stood at 57 °C. The folding enthalpy in data set [2] is -35.4 kcal/mol.
The corresponding values for GACCCCGAAAGGGCAGTC ((((((....)))..))) are 35.4 °C and -14 kcal/mol.
In the case of GGTCTGTCGAAAGACACC (((..(((....)))))), the Tm in data set [1] was found to be 30.5 °C. Also, the folding enthalpy in data set [2] was -11.4 kcal/mol.
For GCGTGTGTACGC ((((....)))) the same measures were 53.3 °C and -25.7 kcal/mol.
For GTTCACGGAAACGTAAAC (((.(((....))).))) the same measures were 34.9 °C and -11.4 kcal/mol.
Take GGTTTCGGAAACGAGATC (.(.(((....))).).): in data set [1], the Tm is 27.7 °C. Besides, the folding enthalpy in data set [2] is -11.6 kcal/mol.
As for GTTTTGAAAAAAAC (((((....))))), the Tm in data set [1] stood at 37.6 °C. Further, the folding enthalpy in data set [2] was -12 kcal/mol.
For GTAGCGGGAAACCACTAC ((((.((....)).)))) the same measures were 42.2 °C and -34.1 kcal/mol.
For GGTATCGAAAGATTACC ((((((....))).))) the same measures were 37.7 °C and -24.9 kcal/mol.
Consider GATCTTAAAAAGATC ((((((...)))))), for which the Tm in data set [1] came to 42.7 °C. Besides, the folding enthalpy in data set [2] was -27.5 kcal/mol.
For GCGACTCTTCGC ((((....)))) the same measures were 50.6 °C and -23 kcal/mol.
For GCAGTGCGAAAGCTGTGC (((..((....))..))) the same measures were 50.2 °C and -19.4 kcal/mol.
